Measured values published in ChEMBL document CHEMBL1126267, “A novel synthesis and potent antiinflammatory activity of 4-hydroxy-2(1H)-oxo-1-phenyl-1,8-naphthyridine-3-carboxamides” (1992).

Assays:
Format in all cases: functional
Settings in all cases: route oral
[1] = test system: Rattus norvegicus; assay: Compound was tested for the inhibition of rat reversed passive Arthus pleurisy after peroral administration of 100 mg/kg dose at 3.22*10e6 no of cells with 3.86*10e6 cells of control
Method in brief: (§1)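 Male Wistar rats (about 250 g) were given compound orally before the antiserum. Under ether anesthesia, 0.2 mL rabbit anti-egg albumin antiserum was injected intrapleurally. After 30 min, egg albumin (15 mg/100 g body weight in 0.1 mL saline) was given iv. Rats were killed 4.5 h later and the thoracic cavity was rinsed with 5 mL saline. Exudate volume and infiltrated cell number were measured, with inhibition % versus controls as mean ± SEM.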

[2] = test system: Rattus norvegicus; assay: Compound was tested for the inhibition of rat reversed passive Arthus pleurisy after peroral administration of 100 mg/kg dose at 0.82 mL of exudate volume with 0.86 mL of control (injected intrapleurally); method in brief: as §1
[3] = test system: Rattus norvegicus; assay: Inhibition of Zymosan-induced rat's paw edema(ZPE) after peroral administration of 100 mg/kg dose.
Method in brief: (§2)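 Male Wistar rats (about 150 g) were dosed orally with compound suspended in 5% arabic gum, 1 h before a subplantar hind-paw injection of 0.1 mL saline. The irritant was 1% zymosan for 33 or 1% λ-carrageenin for 34. Paw volume was measured by plethysmograph before dosing and at 4 h (zymosan) or 3 h (carrageenin). Swelling is relative to initial volume, as mean ± SEM. % inhibition is versus the control group's mean swelling.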

[4] = test system: Rattus norvegicus; assay: Antiinflammatory activity on Carrageenan rat's paw edema(CPE) after peroral administration of 100 mg/kg dose with control swelling of 90.0%
[5] = test system: Rattus norvegicus; assay: Antiinflammatory activity on Zymosan-induced rat's paw edema(ZPE) after peroral administration of 100 mg/kg dose with control swelling of 85.5%
Method in brief: (§3)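 Male Wistar rats weighing about 150 g were dosed orally with compound suspended in 5% arabic gum. 1 h later, 1% zymosan in 0.1 mL saline was injected subplantarly into the hind paw. Paw volume was measured by plethysmograph before dosing and 4 h after zymosan, with edema as the volume difference. Inhibition % was derived from mean swelling versus the control group.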

[6] = test system: Rattus norvegicus; assay: Inhibition of carrageenan-induced rat's paw edema (CPE) after peroral administration of 100 mg/kg dose.; method in brief: as §2
[7] = test system: Rattus norvegicus; assay: Compound was tested for the inhibition of rat reversed passive Arthus pleurisy after peroral administration of 100 mg/kg dose at 5.76*10e6 no of cells with 7.4*10e6 cells of control
Method in brief: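 Male Wistar rats (about 250 g) under ether received 0.2 mL rabbit anti-egg-albumin antiserum intrapleurally. Thirty min later they got 15 mg EA/100 g body weight in 0.1 mL saline iv. Compounds were given orally beforehand. Rats were killed 4.5 h after induction and the thoracic cavity rinsed with 5 mL saline. Exudate volume and infiltrated cell count were read as mean ± SE. % inhibition is versus control.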

[8] = test system: Rattus norvegicus; assay: Antiinflammatory activity on Carrageenan rat's paw edema(CPE) after peroral administration of 100 mg/kg dose with control swelling of 73.7%
[9] = test system: Rattus norvegicus; assay: Antiinflammatory activity on Zymosan-induced rat's paw edema(ZPE) after peroral administration of 100 mg/kg dose with control swelling of 61.0%; method in brief: as §3
[10] = test system: Rattus norvegicus; assay: Compound was tested for the inhibition of rat reversed passive Arthus pleurisy after peroral administration of 100 mg/kg dose at 0.66 mL of exudate volume with 0.82 mL of control (injected intrapleurally); method in brief: as §1

SMILES	inhibition in vivo at 100 mg/kg [1] [%]	inhibition in vivo at 100 mg/kg [2] [%]	inhibition in vivo at 100 mg/kg [3] [%]	Swelling [4] [%]	Swelling [5] [%]	inhibition in vivo at 100 mg/kg [6] [%]	inhibition in vivo at 100 mg/kg [7] [%]	Swelling [8] [%]	Swelling [9] [%]	inhibition in vivo at 100 mg/kg [10] [%]
O=C(Nc1cccc(Cl)c1)c1c(O)c2cccnc2n(-c2ccccc2)c1=O	21.7	5.2	7.6	77.9	79	13.4	–	–	–	–
COc1ccc(NC(=O)c2c(O)c3cccnc3n(-c3ccccc3)c2=O)cn1	–	–	13.1	–	–	-10.2	22.2	72.3	53	19.5
